Experimental data from ChEMBL document CHEMBL1131202, “Alkyl esters of camptothecin and 9-nitrocamptothecin: synthesis, in vitro pharmacokinetics, toxicity, and antitumor activity” (1998).

Assays:
Format in all cases: functional
[1] = In vitro determination of lactone level in human plasma after administration of compound at 0 hour
In short: (§1)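 Drug (500 ng, in methanol) added to 1 mL of human or mouse plasma and incubated at 37 °C. 100-µL aliquots taken at 0.5–6 h. Analysis by C-8 HPLC (30% acetonitrile/water/0.1% acetic acid) with fluorescence at 347/418 nm. Percent lactone: lactone/total drug for the parent; drug at each time relative to t = 0 for the ester.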

[2] = In vitro determination of lactone level in human plasma after administration of compound at 1 hour; in short: as §1
[3] = In vitro determination of lactone level in human plasma after administration of compound at 6 hour; in short: as §1
[4] = test system: Mus musculus; assay: In vitro determination of lactone level in mouse plasma after administration of compound at 0 hour; in short: as §1
[5] = test system: Mus musculus; assay: In vitro determination of lactone level in mouse plasma after administration of compound at 1 hour; in short: as §1
[6] = test system: Mus musculus; assay: In vitro determination of lactone level in mouse plasma after administration of compound at 6 hour; in short: as §1
[7] = In vitro determination of lactone level in human plasma after administration of compound at 2 hour; in short: as §1
[8] = In vitro determination of lactone level in human plasma after administration of compound at 4 hour; in short: as §1
[9] = test system: Mus musculus; assay: Change in the body weight of mice during the test time period after 34 days at a dose of 7 mg/kg
[10] = test system: Mus musculus; assay: Change in the body weight of mice during the test time period after 21 days at a dose of 5 mg/kg
[11] = test system: Mus musculus; assay: Change in the body weight of mice during the test time period after 21 days at a dose of 6 mg/kg
[12] = test system: Mus musculus; assay: Change in the body weight of mice during the test time period after 21 days at a dose of 7 mg/kg
[13] = test system: Mus musculus; assay: Change in the body weight of mice during the test time period after 21 days at a dose of 8 mg/kg
[14] = test system: Mus musculus; assay: Change in the body weight of mice during the test time period after 27 days at a dose of 5 mg/kg
[15] = test system: Mus musculus; assay: Change in the body weight of mice during the test time period after 27 days at a dose of 6 mg/kg
[16] = test system: Mus musculus; assay: Change in the body weight of mice during the test time period after 27 days at a dose of 7 mg/kg
[17] = test system: Mus musculus; assay: Change in the body weight of mice during the test time period after 27 days at a dose of 8 mg/kg
[18] = test system: Mus musculus; assay: Change in the body weight of mice during the test time period after 34 days at a dose of 5 mg/kg
[19] = test system: Mus musculus; assay: Change in the body weight of mice during the test time period after 34 days at a dose of 6 mg/kg
[20] = test system: Mus musculus; assay: Change in the body weight of mice during the test time period after 34 days at a dose of 8 mg/kg
[21] = test system: Mus musculus; assay: Change in the body weight of mice during the test time period after 41 days at a dose of 5 mg/kg
[22] = test system: Mus musculus; assay: Change in the body weight of mice during the test time period after 41 days at a dose of 6 mg/kg
[23] = test system: Mus musculus; assay: Change in the body weight of mice during the test time period after 41 days at a dose of 7 mg/kg
[24] = test system: Mus musculus; assay: Change in the body weight of mice during the test time period after 41 days at a dose of 8 mg/kg
[25] = test system: Mus musculus; assay: Change in the body weight of mice during the test time period after 48 days at a dose of 5 mg/kg
[26] = test system: Mus musculus; assay: Change in the body weight of mice during the test time period after 48 days at a dose of 6 mg/kg
[27] = test system: Mus musculus; assay: Change in the body weight of mice during the test time period after 48 days at a dose of 7 mg/kg
[28] = test system: Mus musculus; assay: Change in the body weight of mice during the test time period after 48 days at a dose of 8 mg/kg
[29] = test system: Mus musculus; assay: Change in the body weight of mice during the test time period after 56 days at a dose of 5 mg/kg
[30] = test system: Mus musculus; assay: Change in the body weight of mice during the test time period after 56 days at a dose of 6 mg/kg
[31] = test system: Mus musculus; assay: Change in the body weight of mice during the test time period after 56 days at a dose of 7 mg/kg
[32] = test system: Mus musculus; assay: Change in the body weight of mice during the test time period after 56 days at a dose of 8 mg/kg
[33] = test system: Mus musculus; assay: In vitro determination of lactone level in mouse plasma after administration of compound at 2 hour; in short: as §1
[34] = test system: Mus musculus; assay: In vitro determination of lactone level in mouse plasma after administration of compound at 4 hour; in short: as §1
[35] = test system: Mus musculus; assay: In vitro determination of tlactone level in mouse plasma after administration of compound at 0 hour
In short: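 Mouse plasma (1 mL) was spiked with 500 ng drug in methanol and incubated at 37 °C, with aliquots taken over time starting at t = 0 h. Percent lactone was derived by reverse-phase C-8 HPLC with fluorescence detection and peak-area integration. For parent camptothecins it was lactone/total drug; for esters it was drug at each time point/drug at t = 0 h.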

## CCC(=O)O[C@]1(CC)C(=O)OCc2c1cc1n(c2=O)Cc2cc3c([N+](=O)[O-])cccc3nc2-1
[1]
  Lactone: 100%
[2]
  Lactone: 93.7%
[3]
  Lactone: 64.4%
[4]
  Lactone: 100%
[5]
  Lactone: 97.7%
[6]
  Lactone: 84.3%

## CCC(=O)O[C@]1(CC)C(=O)OCc2c1cc1n(c2=O)Cc2cc3ccccc3nc2-1 [CAMPTOTHECIN-20-O-PROPIONATE]
[1]
  Lactone: 100%
[2]
  Lactone: 86%
[7]
  Lactone: 77%
[8]
  Lactone: 68%
[3]
  Lactone: 56%
[9]
  Body weight: 30.6 g
[10]
  Body weight: 33 g
[11]
  Body weight: 32.9 g
[12]
  Body weight: 30.8 g
[13]
  Body weight: 32.9 g
[14]
  Body weight: 33.7 g
[15]
  Body weight: 33.4 g
[16]
  Body weight: 31.7 g
[17]
  Body weight: 34.1 g
[18]
  Body weight: 34.4 g
[19]
  Body weight: 33.8 g
[20]
  Body weight: 34 g
[21]
  Body weight: 33.5 g
[22]
  Body weight: 33.5 g
[23]
  Body weight: 31.1 g
[24]
  Body weight: 33.4 g
[25]
  Body weight: 32.9 g
[26]
  Body weight: 34 g
[27]
  Body weight: 31.6 g
[28]
  Body weight: 33.9 g
[29]
  Body weight: 33.2 g
[30]
  Body weight: 32.2 g
[31]
  Body weight: 31.5 g
[32]
  Body weight: 33.2 g
[4]
  Lactone: 100%
[5]
  Lactone: 97.5%
[6]
  Lactone: 85%

## CC[C@@]1(O)C(=O)OCc2c1cc1n(c2=O)Cc2cc3ccccc3nc2-1 [CAMPTOTHECIN]
[1]
  Lactone: 100%
[2]
  Lactone: 12%
[7]
  Lactone: 0.5%
[8]
  Lactone: 0%
[3]
  Lactone: 0%
[5]
  Lactone: 42%
[33]
  Lactone: 35%
[34]
  Lactone: 18%
[6]
  Lactone: 18%
[35]
  Lactone: 100%

## CC[C@@]1(O)C(=O)OCc2c1cc1n(c2=O)Cc2cc3c([N+](=O)[O-])cccc3nc2-1 [RUBITECAN]
[1]
  Lactone: 100%
[2]
  Lactone: 7%
[3]
  Lactone: 0%
[4]
  Lactone: 100%
[5]
  Lactone: 30%
